Insulin prom act – activators of insulin promoter-driven GFP, primary screen, imaging, TRM-6 cells (human fetal islet line), eGFP reporter, cell count; plate-scaled: unstimulated 0, stimulated control 100; hit rate 0.81% among 130,000; activation, % at 2 µM;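 active = activation at 2 µM above a set limit, confirmed on inspection of the cell images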;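 also: share of cells whose green reporter signal exceeds an intensity cutoff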
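Assay system: TRM-6 insulin promoter–eGFP reporter cells / Input: 1,000 cells per well / Medium: Low-glucose (5.5 mM) medium with tamoxifen / Also added: tamoxifen inducer, 0.75 µM, in seeding medium / Timing: overnight tamoxifen, then two-day compound incubation at 37 °C / Signal: automated fluorescence imaging of paraformaldehyde-fixed, Hoechst-counterstained cells, green channel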
Active calls of the source: *. Many of the other results were omitted from the sample, so hits are more common in it than they were.

SMILES	Insulin prom act
CSc1ccccc1NC(=O)c1ccc(CN2CCOCC2)cc1	276.5*
COCCCn1c(C)nc2c(c1=O)c1nc3ccccc3nc1n2CCc1ccccc1	-7.7
CCOC(=O)c1sc2nc(C)c3c(c2c1N)CC(C)(C)OC3	-8.6
Cc1cc(NC(=O)c2ccc(S(=O)(=O)N(C)C)cc2)no1	7.7
c1ccc(-c2cc(-c3ccccc3)n3ncnc3n2)cc1	-69.2
CC(=O)C(CC(=O)N1CCCc2ccccc21)C(=O)Nc1ccc(F)cc1 (centres undefined)	0.0
O=C(O)CNC(=O)c1ccc(N2CCOCC2)cc1[N+](=O)[O-]	6.7
CC1CC(C)(C)CC2(C1)NC(=O)N(CC(=O)NCCc1c[nH]c3ccccc13)C2=O (centres undefined)	-5.9
CCCCCCC(=O)Cc1cc(OC)c(OC)cc1C=C(C(=O)OCC)C(=O)OCC	4.8
CCOc1cc(NC(=O)c2ccco2)c(OCC)cc1NC(=O)Cc1cccc(OC)c1	-5.3
Cc1cc(C2C(C#N)=C(N)SC(N)=C2C#N)c(C)s1	184.6
CCOC(=O)c1ccccc1NC(=O)Cn1cnc2c(cnn2-c2ccc(OC)cc2)c1=O	-75.0
CC(CCc1ccccc1)NC(=O)COC(=O)c1cccs1 (centres undefined)	5.9
COc1ccc(-c2nn(C)c(=O)c3ccccc23)cc1CNC(=O)CN1CCOCC1	97.5
COc1cc2c(cc1OC)C(C(=O)Nc1cccc(C)n1)C(c1cccnc1)N(C)C2=O (centres undefined)	0.0
CCCCN(C(=O)NC(=O)Nc1c(C)cc(C)cc1C)S(C)(=O)=O	163.6*
CCOc1ccc(C2=Cc3cc(OC)c(OC)cc3C(=C(Cl)Cl)O2)cc1	9.7
NS(=O)(=O)c1ccc(NC(=O)C2COc3ccccc3O2)cc1 (centres undefined)	4.2
CCOC(=O)c1c(NC(=O)CN2CCN(C(=O)c3ccco3)CC2)sc2c1CCCC2	318.8
CC(C(=O)Nc1cccc(Br)c1)c1ccc([N+](=O)[O-])cc1 (centres undefined)	-6.9
COc1cccc(NC(=O)CSc2nnc(-c3ccoc3C)n2CC2CCCO2)c1 (centres undefined)	5.6
CC(CC(=O)Nc1nc2ccccc2[nH]1)c1ccccc1 (centres undefined)	0.0
O=C(Nn1c(Cc2cccs2)nc2ccccc2c1=O)c1ccc(F)c(F)c1	418.8*
CC(NC(=O)COC(=O)Cc1ccsc1)c1ccccc1 (centres undefined)	7.1
Cc1nc2cc(-c3cccc(F)c3)nn2c(N2CCN(C(=O)c3ccco3)CC2)c1C	-4.3
SMILES	Insulin prom act
CCN1/C(=C/C(C)=C/c2sc3ccccc3[n+]2CC)Sc2ccccc21	640.7*
CCOc1ccc(CCNC(=O)C(CCC(N)=O)NC(=O)OCc2ccccc2)cc1OCC (centres undefined)	228.6*
COc1ccc(NC(=O)CC2C(=O)N(Cc3ccccc3)C(=S)N2CCN2CCOCC2)cc1 (centres undefined)	333.3*
Cc1cc(C(F)F)n2ncc(C(=O)N3CCCCC3)c2n1	246.7
COc1ccccc1CC(=O)Nc1cccc2c1CCCC2	7.7
Cc1ccc(S(=O)(=O)Nc2cccc(C(=O)Nc3cc(C)ccn3)c2)cc1	6.7
CC1=C(C)CC(C(=O)NNC(=O)c2cccc(Cl)c2)C(C(=O)O)C1 (centres undefined)	0.0
CC(=O)Nc1ccc(NC(=O)C(C)OC(=O)c2ccc(C)s2)cc1 (centres undefined)	0.0
COC(=O)Cn1c(C)nc2c(sc3nc(C)cc(C)c32)c1=O	5.4
CC(C)N1CC=C2C(C#N)=C(N)C(C#N)(C#N)[C@H](c3ccoc3)[C@H]2C1	161.3*
Cc1cc2c(cc1C)NC(CC(=O)NCc1ccccc1)C(=O)N2 (centres undefined)	106.3
Cc1cccc(N2CCN(C(=O)CCCn3c(=S)[nH]c4cc5c(cc4c3=O)OCO5)CC2)c1C	0.0
COc1cc(/C=C2\C(=O)N(CCC#N)N=C2C)ccc1OCC(=O)Nc1ccccc1	-2.6
CCc1[nH]nc(C(=O)N2CCCC(CCC(=O)N3CCN(c4ccccn4)CC3)C2)c1C (centres undefined)	0.0
Cc1[nH]nc2c1C(c1cn[nH]c1-c1ccc(F)cc1)C(C#N)=C(N)O2 (centres undefined)	0.0
COc1ccc(-c2noc(CN(C(=O)c3cccs3)C(C)C)n2)cc1	8.3
CCCCC1CCC(C(=O)Nc2c(C)n(C)n(-c3ccccc3)c2=O)CC1 (centres undefined)	121.1
Cc1cc(=O)[nH]c(N2CCc3ccccc3C2)n1	-100.0
COC(=O)c1ccncc1C(=O)Nc1ccc(F)cc1	-7.1
CN(C)S(=O)(=O)c1cc(NC(=O)[C@H](Cc2ccccc2)N2C(=O)c3ccccc3C2=O)ccc1Cl	414.3*
O=C(CN(C(=O)CSc1nc2ccccc2o1)c1ccccc1F)NC1CCCCC1	-2.7
CC(C)(C)C(=O)NCCCc1ccccc1	-2.9
Cc1ccc(NC(=O)CSCC(=O)Nc2ncc3c(n2)CC(c2ccco2)CC3=O)cc1 (centres undefined)	2.7
COc1ccc(NC(=S)N(CCCN2CCCCC2)Cc2cccs2)cc1	-5.6
CNS(=O)(=O)c1ccc(OC)c(-c2nnc3c4ccccc4c(C)nn23)c1	-7.3
SMILES	Insulin prom act
COc1ccc(/C=N/Nc2nonc2N)cc1OC	328.6
COc1ccc(C(=O)Nc2ccc(N3CCOCC3)cc2)cc1S(=O)(=O)NC1CCCC1	-7.1
COC(=O)C1=C(C)N(C)C(C)=C(C(=O)OC)C1c1ccc(F)c(Br)c1	0.0
CCOC(=O)CNC(=O)CSc1nnc(-c2ccccc2)n1Cc1ccco1	-6.1
CCCNC(=O)c1cnc(Sc2ncc(C(F)(F)F)cc2Cl)n1C	9.4
C[C@H](CO)NC(=O)[C@H](C)[C@H]1C[C@]1(C)[C@H](NC(=O)OCc1ccccc1)c1ccccc1	0.0
O=C(COc1ccc(F)cc1)Nc1ccc(-n2cnnn2)cc1	-2.6
O=C(c1cccn2c(=O)c3cc(Cl)ccc3nc12)N1CCN(Cc2ccc3c(c2)OCO3)CC1	-9.1
COc1ccccc1/C=C1\S/C(=N/NC(=O)c2cccc(Br)c2)NC1=O	-7.7
Cc1nn(C(=O)CCCn2cc([N+](=O)[O-])cn2)c(C)c1Cl	-5.9
N#CCCn1nc(-c2ccccc2)cc1-n1c(C(F)(F)F)nc2ccccc21	0.0
CCOc1ccc(NC(=S)c2ccncc2)cc1	-63.6
O=C(Nc1ccccc1)Nc1ccccc1C(=O)NCc1ccccc1	76.7*
Cc1cc(NC(=O)CSc2nc3ccsc3c(=O)n2NC(=O)c2ccccc2)no1	435.7*
C=CCN(Cc1nc(-c2ccc(OC)c(OC)c2)oc1C)C1CCS(=O)(=O)C1 (centres undefined)	-7.1
CN=C1CC(C)(C)CC(=O)/C1=C(/O)CCC(=O)NC	0.0
CSc1ncccc1C(=O)OCC(=O)c1ccc(Br)s1	0.0
COc1ccc(C(=O)CCNc2ccc3c(c2)OCCO3)cc1	356.3*
Cc1cc(C)c2nc(N3CCC(C(=O)NCCCN4CCCCC4)CC3)sc2c1	513.3*
Cc1c(NC(=O)COC(=O)COc2ccc(Nc3ccccc3)cc2)c(=O)n(-c2ccccc2)n1C	133.3
CC(C)C(c1nnnn1Cc1ccc(F)cc1)N1CCN(Cc2ccc3c(c2)OCO3)CC1 (centres undefined)	121.4*
CCOC(=O)c1ccc(NC(=O)Nc2ccc3c(c2)OCCO3)cc1	-2.8
O=C(c1ccccc1-c1ccccc1)N1CCCC1	520.0*
Cc1[nH]c2ccc(-c3n[nH]c(=S)n3-c3ccccc3)cc2c1C	-9.4
CCCCN1C(=O)/C(=C/C=C2\SCCN2C)SC1=S	407.7*
SMILES	Insulin prom act
Cn1c(CCN2CCOCC2)nc2cc(NC(=O)c3cccs3)ccc21	-8.3
CN(C)S(=O)(=O)c1ccc(NC(=O)CN2CCCc3ccccc32)cc1	383.3*
O=C1CC(C(=O)O)S/C(=N\NC(=O)c2ccc(F)cc2)N1 (centres undefined)	0.0
O=C(c1ccccn1)N1CC=C(c2ccccc2)CC1	5.6
Cc1cc(C)n(-c2nc3ccccc3nc2N2CCN(C(=O)c3ccc(Cl)cc3)CC2)n1	-5.1
O=C(OCC(=O)N1CCN(C(=O)c2ccco2)CC1)c1cc(-c2cccc(Br)c2)nc2ccccc12	7.1
Cc1nn(C(C)c2n[nH]c(=S)n2-c2cccc(Cl)c2)c(C)c1[N+](=O)[O-] (centres undefined)	200.0
Cc1[nH]c(=O)[nH]c(=O)c1S(=O)(=O)N1CCCC(C(=O)NCc2ccccc2Cl)C1 (centres undefined)	-7.1
COc1cc(Cl)c(C)cc1NC(=O)CSc1ccc(NC(C)=O)cc1	6.7
